Experimental data reported in ChEMBL document CHEMBL1124451, “[(1H-imidazol-1-yl)methyl]- and [(3-pyridinyl)methyl]pyrroles as thromboxane synthetase inhibitors” (J Med Chem, 1989).
Values belong to the molecule of their own block, whether it stands above or below them.

Legend:
Mus musculus [1] = experiment: Activity at 10 mg/kg […] against mortality in a pulmonary thromboembolism model in mice (10 animals) at -18h following oral administration; type: functional
How it was run: (§1)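 Male Swiss-Webster mice (22-26 g), 10 per group (one group of 9); test material given po in 0.2 mL CMC at -1, -3, -5 or -18 h before challenge. At hour 0, collagen extract plus epinephrine hydrochloride given iv via tail vein in 0.9% saline. The collagen amount was titrated per lot to 90-100% mortality in vehicle controls. Readout: % surviving at 24 h.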

Mus musculus [2] = experiment: Activity at 10 mg/kg […] against mortality in a pulmonary thromboembolism model in mice (10 animals) at -5h following oral administration; type: functional; how it was run: as §1
Mus musculus [3] = experiment: Activity at 10 mg/kg […] against mortality in a pulmonary thromboembolism model in mice (10 animals) at -7h following oral administration; type: functional
Mus musculus [4] = experiment: Activity at 25 mg/kg given intravenously against mortality in a pulmonary thromboembolism model in mice (9 animals) at -3h; type: functional; settings: route intravenous
How it was run: (§2)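 Male Swiss-Webster mice (22-26 g); test material given iv in 0.2 mL CMC before challenge (mostly at -3 h, one group at -1 h). At hour 0, collagen extract plus epinephrine hydrochloride given iv in 0.2 mL 0.9% saline via tail vein. The collagen amount was set per lot as the minimum giving 90-100% mortality in CMC-vehicle controls. Readout: % surviving at 24 h.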

Mus musculus [5] = experiment: Activity at 10 mg/kg given intravenously against mortality in a pulmonary thromboembolism model in mice (10 animals) at -1h; type: functional; settings: route intravenous; how it was run: as §2
Mus musculus [6] = experiment: Activity at 10 mg/kg […] against mortality in a pulmonary thromboembolism model in mice (10 animals) at -1h following oral administration; type: functional; how it was run: as §1
Homo sapiens = species: Homo sapiens; experiment: In vitro inhibition of ADP-induced aggregation of human platelet rich plasma in the presence of pig aortal microsomes.; type: functional; settings: Aorta
How it was run: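 Human citrated blood (0.38% citrate final), PRP by centrifugation at 200g, room temperature. Drug added to 1.0 mL PRP, 2 min at 37 °C with stirring (500 rpm), then pig aortal microsomes 3 min; microsome amount set by the dazoxiben standard. Aggregation induced by 5 μM ADP (final), read turbidimetrically.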

Mus musculus [7] = experiment: Activity at 10 mg/kg […] against mortality in a pulmonary thromboembolism model in mice (10 animals) at -3h following oral administration; type: functional; how it was run: as §1
Mus musculus [8] = experiment: Activity at 10 mg/kg given intravenously against mortality in a pulmonary thromboembolism model in mice (10 animals) at -3h; type: functional; settings: route intravenous; how it was run: as §2
[9] = molecular target: T1, Thromboxane-A synthase (Homo sapiens) (UniProt P24557); experiment: Relative potency of thromboxane A2 synthetase as reduced ADP-induced aggregation of human platelet rich plasma compared to dazoxiben; type: functional, cell-free
T1 sequence (whole entry): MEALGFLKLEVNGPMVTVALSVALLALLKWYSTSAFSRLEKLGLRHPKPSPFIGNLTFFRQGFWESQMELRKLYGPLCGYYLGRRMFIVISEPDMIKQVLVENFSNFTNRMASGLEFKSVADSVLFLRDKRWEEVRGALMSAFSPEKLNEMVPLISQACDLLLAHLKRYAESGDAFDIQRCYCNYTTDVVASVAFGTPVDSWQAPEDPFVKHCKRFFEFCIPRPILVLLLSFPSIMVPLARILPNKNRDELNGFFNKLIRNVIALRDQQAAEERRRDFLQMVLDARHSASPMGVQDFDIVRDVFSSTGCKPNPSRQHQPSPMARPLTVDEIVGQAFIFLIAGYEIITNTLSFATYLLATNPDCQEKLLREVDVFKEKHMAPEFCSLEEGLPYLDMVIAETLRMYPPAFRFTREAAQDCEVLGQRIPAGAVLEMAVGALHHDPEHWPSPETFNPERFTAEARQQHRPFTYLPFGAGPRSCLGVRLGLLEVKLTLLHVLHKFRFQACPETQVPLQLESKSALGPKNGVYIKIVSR

Rattus norvegicus [10] = experiment: Concentration of thromboxane in serum of rats with 5/6 nephrectomy; when treated with compound at 410 mg/kg per day (n=4); type: functional, organism-based
How it was run: (§3)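 Male Munich Wistar rats, 200-270 g, 5/6 renal ablation (right nephrectomy plus ligation of arterial branches to two-thirds of left kidney) under 50 mg/kg brevital ip. Drug given in drinking water from 1 week post-surgery: 500 mg/L (68 mg/kg/day), 1500 mg/L (205 mg/kg/day), or 3000 mg/L (410 mg/kg/day) after 9 weeks. TXB2 measured by radioimmunoassay in urine (8-11 weeks) and serum (10-13 weeks); controls received water.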

Rattus norvegicus [11] = experiment: Percent inhibition of thromboxane from control in urine of rats with 5/6 nephrectomy at 68 mg/kg per day; type: functional; how it was run: as §3
Rattus norvegicus [12] = experiment: Concentration of thromboxane in serum of rats with 5/6 nephrectomy; when treated with compound at 205 mg/kg per day (n=4); type: functional, organism-based; how it was run: as §3
Mus musculus [13] = experiment: Activity at 6.25 mg/kg given intravenously against mortality in a pulmonary thromboembolism model in mice (10 animals) at 3 hr; type: functional; settings: route intravenous; how it was run: as §2
Mus musculus [14] = experiment: Effect of TXA2 Synthetase inhibition (perorally) upon inflammation in oxazolone induced delayed hypersensitivity ear edema in mice; type: functional
How it was run: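 Oxazolone-induced delayed hypersensitivity ear edema in mice; test material dosed orally at 25 mg/kg.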

Mus musculus [15] = species: Mus musculus; experiment: Effect of TXA2 Synthetase inhibition (perorally) upon inflammation in phenoylquinone-induced writhing in mice; type: functional
Mus musculus [16] = experiment: Activity at 10 mg/kg given perorally against mortality in a pulmonary thromboembolism model in mice (10 animals) at -5h following oral administration; type: functional; how it was run: as §1
Rattus norvegicus [17] = experiment: Concentration of thromboxane in urine of rats with 5/6 nephrectomy; when treated with compound at 410 mg/kg per day (n=4); type: functional, organism-based; how it was run: as §3
Mus musculus [18] = experiment: Activity at 25 mg/kg given intravenously against mortality in a pulmonary thromboembolism model in mice (10 animals) at 3 hr; type: functional; settings: route intravenous; how it was run: as §2
Mus musculus [19] = experiment: Activity at 10 mg/kg given perorally against mortality in a pulmonary thromboembolism model in mice (10 animals) at 1 hr; type: functional; settings: route oral; how it was run: as §1
Rattus norvegicus [20] = experiment: Percent inhibition of thromboxane from control in serum of rats with 5/6 nephrectomy at 205 mg/kg per day; type: functional; how it was run: as §3
Rattus norvegicus [21] = experiment: Concentration of thromboxane in urine of rats with 5/6 nephrectomy; when treated with compound at 68 mg/kg per day (n=4); type: functional, organism-based; how it was run: as §3
Rattus norvegicus [22] = experiment: Percent inhibition of thromboxane from control in urine of rats with 5/6 nephrectomy at 410 mg/kg per day; type: functional; how it was run: as §3
Rattus norvegicus [23] = experiment: Total glomeruli with lesions was determined […], in kidneys of rats after dosing with compound at 205 mg/kg per day; type: functional, Kidney
How it was run: (§4)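 5/6 renal ablated male Munich Wistar rats received drug in drinking water: 205 mg/kg/day, or 68 mg/kg/day for 9 weeks then 410 mg/kg/day for 4 weeks; controls received water. Kidneys perfused with fixative at end of week 10 (205 group) or week 13. Glomeruli with lesions counted (mesangial proliferation, tubular hyaline casts, cortical interstitial inflammation, hydronephrosis); mean ± SEM.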

Rattus norvegicus [24] = experiment: Percent inhibition of thromboxane from control in urine of rats with 5/6 nephrectomy at 205 mg/kg per day; type: functional; how it was run: as §3
Rattus norvegicus [25] = experiment: Effect of TXA2 Synthetase inhibition (perorally) upon inflammation in carrageenan induced rat paw edema in rats
Rattus norvegicus [26] = species: Rattus norvegicus; experiment: Effect of TXA2 Synthetase inhibition (perorally) upon inflammation in rat adjuvant-induced arthritis model; type: functional
Mus musculus [27] = experiment: Activity at 10 mg/kg given perorally against mortality in a pulmonary thromboembolism model in mice (10 animals) at -18h following oral administration; type: functional; how it was run: as §1
Mus musculus [28] = experiment: Effect of TXA2 Synthetase inhibition (topically) upon inflammation in arachidonic acid induced ear edema in mice; type: functional
How it was run: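 Arachidonic acid-induced ear edema in mice; test material applied topically at 2 mg/mouse.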

Rattus norvegicus [29] = experiment: Total glomeruli with lesions was determined […], in kidneys of rats after dosing at 68 mg/kg per day for 9 weeks following by dosing with 410 mg/kg/day for 4 weeks; type: functional, Kidney; how it was run: as §4
Rattus norvegicus [30] = experiment: Concentration of thromboxane in urine of rats with 5/6 nephrectomy; when treated with compound at 205 mg/kg per day (n=5); type: functional, organism-based; how it was run: as §3
Rattus norvegicus [31] = experiment: Percent inhibition of thromboxane from control in serum of rats with 5/6 nephrectomy at 410 mg/kg per day; type: functional; how it was run: as §3
Mus musculus [32] = experiment: Activity at 12.5 mg/kg given intravenously against mortality in a pulmonary thromboembolism model in mice (10 animals) at 3 hr; type: functional; settings: route intravenous; how it was run: as §2
Mus musculus [33] = experiment: Activity at 10 mg/kg given perorally against mortality in a pulmonary thromboembolism model in mice (10 animals) at -1h following oral administration; type: functional; how it was run: as §1
Mus musculus [34] = experiment: Effect of TXA2 Synthetase inhibition (topically) upon inflammation in 12-O-tetradecanoylphorbol acetate induced ear edema in mice; type: functional
Mus musculus [35] = experiment: Activity at 10 mg/kg given perorally against mortality in a pulmonary thromboembolism model in mice (10 animals) at -3h following oral administration; type: functional; how it was run: as §1

SMILES: O=C(O)c1ccc(OCCn2ccnc2)cc1 [DAZOXIBEN]
survival at 10 mg/kg (Mus musculus [1]): 10%
survival at 10 mg/kg (Mus musculus [2]): 20%
survival at 10 mg/kg (Mus musculus [3]): 20%
survival at 25 mg/kg (Mus musculus [4]): 67%
survival at 10 mg/kg (Mus musculus [5]): 30%
survival at 10 mg/kg (Mus musculus [6]): 50%
IC50 (Homo sapiens): 2280 nM
survival at 10 mg/kg (Mus musculus [7]): 40%

SMILES: C/C(=C/c1cc(Cc2cccnc2)n(C(C)(C)C)c1)C(=O)O
survival at 10 mg/kg (Mus musculus [8]): 30%
Relative potency [9]: 43

SMILES: C/C(=C/c1ccc(Cc2cccnc2)n1C(C)C)C(=O)O
Relative potency [9]: 0.9

SMILES: C/C(=C/c1ccc(Cc2cccnc2)n1CC(C)(C)C)C(=O)O
Relative potency [9]: 0.24

SMILES: C/C(=C/c1ccc(Cn2ccnc2)n1C)C(=O)O
Concentration (Rattus norvegicus [10]): 36 ng/day
inhibition in vivo at 68 mg/kg/day (Rattus norvegicus [11]): 78.9%
Concentration (Rattus norvegicus [12]): 10 ng/day
survival at 6.25 mg/kg (Mus musculus [13]): 70%
Dose (Mus musculus [14]): 25 mg/kg
Dose (Mus musculus [15]): 3 mg mouse-1
survival at 10 mg/kg (Mus musculus [16]): 30%
Concentration (Rattus norvegicus [17]): 59 ng/day
survival at 25 mg/kg (Mus musculus [18]): 90%
survival at 10 mg/kg (Mus musculus [19]): 50%
inhibition in vivo at 205 mg/kg/day (Rattus norvegicus [20]): 98%
Concentration (Rattus norvegicus [21]): 42 ng/day
inhibition in vivo at 410 mg/kg/day (Rattus norvegicus [22]): 70.4%
Total glomeruli (Rattus norvegicus [23]): 13
inhibition in vivo at 205 mg/kg/day (Rattus norvegicus [24]): 77.4%
Dose (Rattus norvegicus [25]): 10 mg rat-1
Dose (Rattus norvegicus [26]): 4.25 mg rat-1
Relative potency [9]: 2.2
survival at 10 mg/kg (Mus musculus [27]): 10%
Dose (Mus musculus [28]): 2 mg mouse-1
Total glomeruli (Rattus norvegicus [29]): 8
Concentration (Rattus norvegicus [30]): 45 ng/day
inhibition in vivo at 410 mg/kg/day (Rattus norvegicus [31]): 92.8%
survival at 12.5 mg/kg (Mus musculus [32]): 70%
survival at 10 mg/kg (Mus musculus [33]): 40%
Dose (Mus musculus [34]): 0.5 mg mouse-1
survival at 10 mg/kg (Mus musculus [35]): 40%

Further lines, results first:

Relative potency [9]: 0.62
SMILES: Cn1cc(/C=C/C(=O)O)cc1Cn1ccnc1

Relative potency [9]: 0.75
SMILES: Cn1c(/C=C/C(=O)O)ccc1Cn1ccnc1
